Source: ChEMBL document CHEMBL3232832, “Derivatives of dibenzothiophene for positron emission tomography imaging of α7-nicotinic acetylcholine receptors” (J Med Chem, 2013)

How the values were obtained:
Thalamus = assay: Drug uptake in CD-1 mouse thalamus at 70 uCi, iv followed by compound washout by gamma-counting analysis; assay type: ADME, organism-based; settings: in vivo
Procedure, shortened: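 Male CD-1 mice (25–30 g) given [18F]radioligand i.v. into a lateral tail vein (70 µCi, 8000–12000 mCi/µmol, in 0.2 mL saline). Killed by cervical dislocation at various times, three per time point. Brains dissected on ice; regions weighed and gamma-counted with injectate standards. Result as %ID/g.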

Hippocampus [1] = assay: Drug uptake in CD-1 mouse hippocampus at 70 uCi, iv administered 10 mins post naltrindole challenge measured after 90 mins; assay type: ADME, organism-based; settings: in vivo, 1.5 h
Procedure, shortened: (§1)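 Male CD-1 mice, n=3. Drug at 2 mg/kg s.c. in saline:DMSO 5:1, with vehicle controls. [18F] radiotracer (70 µCi, SA ~14000 mCi/µmol) given i.v. 10 min later. Regions harvested 90 min after tracer, gamma counted, expressed as %ID/g. Compared by single-factor ANOVA.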

[2] = Drug uptake in CD-1 mouse superior and inferior colliculus at 70 uCi, iv after 90 mins in presence of cytisine; assay type: ADME, organism-based; settings: in vivo, 1.5 h
Cortex [3] = assay: Drug uptake in CD-1 mouse cortex at 70 uCi, iv administered 10 mins post ketanserin challenge measured after 90 mins; assay type: ADME, organism-based; settings: in vivo, 1.5 h; procedure, shortened: as §1
Brain [4] = assay: Drug uptake in CD-1 mouse other brain region at 70 uCi, iv administered 10 mins post SSR180711 challenge measured after 90 mins; assay type: ADME, organism-based; settings: in vivo, 1.5 h
Nucleic Acid = assay: Ratio of drug uptake from superior and inferior colliculus to cerebellum in CD-1 mouse after 90 mins; assay type: ADME, nucleic-acid assay; settings: 1.5 h
Procedure, shortened: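 CD-1 mouse baseline biodistribution after i.v. [18F]radioligand (70 µCi, 8000–12000 mCi/µmol, in 0.2 mL saline), three mice per time point to 90 min. Regional gamma-counting gave %ID/g, and each region was expressed as a ratio to cerebellum.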

Cerebellum [5] = assay: Drug uptake in CD-1 mouse cerebellum at 70 uCi, iv administered 10 mins post spiperone challenge measured after 90 mins; assay type: ADME, organism-based; settings: in vivo, 1.5 h; procedure, shortened: as §1
Hippocampus [6] = assay: Drug uptake in CD-1 mouse hippocampus at 70 uCi, iv after 90 mins in presence of nicotine; assay type: ADME, organism-based; settings: in vivo, 1.5 h
Procedure, shortened: (§2)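 Male CD-1 mice, n=3. […] [18F] radiotracer (70 µCi, SA ~14000 mCi/µmol) given i.v. 5 min later. Regions harvested at 90 min, gamma counted, expressed as %ID/g.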

[7] = Drug uptake in CD-1 mouse superior and inferior colliculus at 70 uCi, iv administered 10 mins post spiperone challenge measured after 90 mins; assay type: ADME, organism-based; settings: in vivo, 1.5 h
Procedure, shortened: (§3)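 Male CD-1 mice (25–30 g). […] Brains removed 90 min later and dissected on ice. Regions weighed and gamma-counted against injectate standards. Result as %ID/g, mean ± SD, n=3; ANOVA versus controls.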

[8] = Drug uptake in CD-1 mouse superior and inferior colliculus at 0.07 mCi, iv after 90 mins co-administered with SSR180711; assay type: ADME, organism-based; settings: in vivo, 1.5 h
Procedure, shortened: (§4)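 Male CD-1 mice. [18F]tracer (0.07 mCi, SA 7900 mCi/µmol, 0.2 mL) co-injected i.v. with blocker at 0 (vehicle), 0.02, 0.2, 1 or 3 mg/kg. Blocker dissolved in saline:alcohol 9:1, pH 5.5. Brain regions harvested at 90 min and gamma-counted. %ID/g, mean ± SD, n=3 per dose; ANOVA versus controls.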

Hippocampus [9] = assay: Drug uptake in CD-1 mouse hippocampus at 70 uCi, iv followed by compound washout by gamma-counting analysis; assay type: ADME, organism-based; settings: in vivo
Procedure, shortened: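 Male CD-1 mice (25–30 g), three per time point. [18F] radiotracer (70 µCi, SA 8000–12000 mCi/µmol, in 0.2 mL saline) given by tail vein. Killed at several times up to 90 min. Dissected regions weighed and gamma counted against injectate standards, giving %ID/g.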

Striatum = assay: Drug uptake in CD-1 mouse striatum at 0.07 mCi, iv after 90 mins co-administered with SSR180711; assay type: ADME, organism-based; settings: in vivo, 1.5 h; procedure, shortened: as §4
Hippocampus [10] = assay: Drug uptake in CD-1 mouse hippocampus at 70 uCi, iv after 90 mins in presence of cytisine; assay type: ADME, organism-based; settings: in vivo, 1.5 h; procedure, shortened: as §2
Hippocampus [11] = assay: Drug uptake in CD-1 mouse hippocampus at 70 uCi, iv administered 10 mins post SCH23390 challenge measured after 90 mins; assay type: ADME, organism-based; settings: in vivo, 1.5 h; procedure, shortened: as §1
Cerebellum [12] = assay: Drug uptake in CD-1 mouse cerebellum at 0.07 mCi, iv after 90 mins in presence of 3-(1,4-Diazabicyclo[3.2.2]nonan-4-yl)-6-fluorodibenzo[b,d]thiophene 5,5-Dioxide; assay type: ADME, organism-based; settings: in vivo, 1.5 h
Procedure, shortened: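 Male CD-1 mice, n=3. [18F] radiotracer (70 µCi, 0.2 mL) given i.v. together with unlabeled blocker in saline pH 5.5. Brain regions dissected at 90 min, gamma counted, expressed as %ID/g.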

Cerebellum [13] = assay: Drug uptake in CD-1 mouse cerebellum at 70 uCi, iv administered 10 mins post naltrindole challenge measured after 90 mins; assay type: ADME, organism-based; settings: in vivo, 1.5 h; procedure, shortened: as §1
Hippocampus [14] = assay: Drug uptake in CD-1 mouse hippocampus at 0.07 mCi, iv after 90 mins relative to drug uptake in CD-1 mouse cerebellum; assay type: ADME, organism-based; settings: in vivo, 1.5 h
Cortex [15] = assay: Drug uptake in CD-1 mouse cortex at 70 uCi, iv administered 10 mins post SSR180711 challenge measured after 90 mins; assay type: ADME, organism-based; settings: in vivo, 1.5 h
Hippocampus [16] = assay: Drug uptake in CD-1 mouse hippocampus at 70 uCi, iv administered 10 mins post SSR180711 challenge measured after 90 mins; assay type: ADME, organism-based; settings: in vivo, 1.5 h
Mus musculus = assay: Toxicity in CD-1 mouse assessed as change in locomotor activity at 0.07 mCi, iv after 90 mins in presence of 3-(1,4-Diazabicyclo[3.2.2]nonan-4-yl)-6-fluorodibenzo[b,d]thiophene 5,5-Dioxide; assay type: organism-based; settings: in vivo, 1.5 h
Procedure, shortened: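 CD-1 mice observed for behavioral and locomotor changes during self-blockade studies. [18F]tracer (0.07 mCi, i.v.) was co-injected with the non-radioactive ligand at 0.3 or 0.2 mg/kg i.v., dissolved in saline at pH 5.5. Brains were harvested at 90 min.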

Hippocampus [17] = assay: Drug uptake in CD-1 mouse hippocampus at 70 uCi, iv administered 10 mins post ondansetron challenge measured after 90 mins; assay type: ADME, organism-based; settings: in vivo, 1.5 h; procedure, shortened: as §1
Cortex [18] = assay: Drug uptake in CD-1 mouse cortex at 70 uCi, iv administered 10 mins post naltrindole challenge measured after 90 mins; assay type: ADME, organism-based; settings: in vivo, 1.5 h; procedure, shortened: as §1
[19] = Drug uptake in CD-1 mouse superior and inferior colliculus at 70 uCi, iv administered 10 mins post SSR180711 challenge measured after 90 mins; assay type: ADME, organism-based; settings: in vivo, 1.5 h
Procedure, shortened: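 Male CD-1 mice given the selective α7 partial agonist as positive control, 2 mg/kg s.c. in saline:DMSO 5:1 (0.1 mL), 10 min before i.v. [18F]tracer (70 µCi, ~14000 mCi/µmol, 0.2 mL). Controls received vehicle. Brain regions dissected at 90 min and gamma-counted. %ID/g, mean ± SD, n=3; ANOVA.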

[20] = Drug uptake in CD-1 mouse superior and inferior colliculus at 70 uCi, iv administered 10 mins post naltrindole challenge measured after 90 mins; assay type: ADME, organism-based; settings: in vivo, 1.5 h; procedure, shortened: as §3
[21] = Drug uptake in CD-1 mouse superior and inferior colliculus at 70 uCi, iv after 90 mins in presence of nicotine; assay type: ADME, organism-based; settings: in vivo, 1.5 h
Cerebellum [22] = assay: Drug uptake in CD-1 mouse cerebellum at 70 uCi, iv after 90 mins in presence of cytisine; assay type: ADME, organism-based; settings: in vivo, 1.5 h; procedure, shortened: as §2
Brain [23] = assay: Drug uptake in CD-1 mouse other brain region at 70 uCi, iv administered 10 mins post SCH23390 challenge measured after 90 mins; assay type: ADME, organism-based; settings: in vivo, 1.5 h; procedure, shortened: as §1

Q: For `O=S1(=O)c2cc(N3CCN4CCC3CC4)ccc2-c2cccc([18F])c21`, which Drug uptake (Thalamus) is on record?
A: Its Drug uptake is “Active”.

Q: And the Drug uptake (Hippocampus [1])?
A: Its Drug uptake is “Active”.

Q: What about the Drug uptake [2] of the same molecule?
A: The Drug uptake was “Not Active”.

Q: And the Drug uptake (Cortex [3])?
A: The Drug uptake was “Active”.

Q: What about the Drug uptake (Brain [4]) of the same molecule?
A: Its Drug uptake is “Not Active”.

Q: What about the Ratio (Nucleic Acid) of the same molecule?
A: The Ratio was 8.

Q: And the Drug uptake (Cerebellum [5])?
A: The Drug uptake was “Active”.

Q: And the Drug uptake (Hippocampus [6])?
A: Its Drug uptake is “Not Active”.

Q: And the Drug uptake [7]?
A: The Drug uptake was “Active”.

Q: What about the Drug uptake [8] of the same molecule?
A: The Drug uptake was “Not Active”.

Q: And the Drug uptake (Hippocampus [9])?
A: The Drug uptake was “Active”.

Q: What about the Drug uptake (Striatum) of the same molecule?
A: The Drug uptake was “Not Active”.

Q: What about the Drug uptake (Hippocampus [10]) of the same molecule?
A: Its Drug uptake is “Not Active”.

Q: What about the Drug uptake (Hippocampus [11]) of the same molecule?
A: Its Drug uptake is “Active”.

Q: And the Drug uptake (Cerebellum [12])?
A: The Drug uptake was “Active”.

Q: What about the Drug uptake (Cerebellum [13]) of the same molecule?
A: The Drug uptake was “Active”.

Q: What about the Drug uptake (Hippocampus [14]) of the same molecule?
A: Its Drug uptake is 94%.

Q: What about the Drug uptake (Cortex [15]) of the same molecule?
A: The Drug uptake was “Not Active”.

Q: What about the Drug uptake (Hippocampus [16]) of the same molecule?
A: The Drug uptake was “Not Active”.

Q: And the Activity (Mus musculus)?
A: Its Activity is “Non-toxic”.

Q: And the Drug uptake (Hippocampus [17])?
A: The Drug uptake was “Active”.

Q: What about the Drug uptake (Cortex [18]) of the same molecule?
A: The Drug uptake was “Active”.

Q: And the Drug uptake [19]?
A: Its Drug uptake is “Not Active”.

Q: What about the Drug uptake [20] of the same molecule?
A: Its Drug uptake is “Active”.

Q: What about the Drug uptake [21] of the same molecule?
A: Its Drug uptake is “Not Active”.

Q: What about the Drug uptake (Cerebellum [22]) of the same molecule?
A: The Drug uptake was “Not Active”.

Q: And the Drug uptake (Brain [23])?
A: Its Drug uptake is “Active”.
